Results published in ChEMBL document CHEMBL4422636, “Investigation of the structural requirements for N-methyl-D-aspartate receptor positive and negative allosteric modulators based on 2-naphthoic acid” (Eur J Med Chem, 2019).
Active and inactive are the calls of the source. No cut-off for these calls is given here.

Columns and labels:
[1] = biological target: Glutamate receptor ionotropic, NMDA 2B (Rattus norvegicus) (UniProt Q00960); test: Agonist activity at rat GluN2B expressed in Xenopus laevis oocytes assessed as effect on current response at holding potential -60 mV by two-electrode voltage clamp method relative to L-glutamate/glycine; type: cell-based
Glutamate receptor ionotropic, NMDA 2B (Rattus norvegicus), sequence (Q00960 27-1482 limits assumed): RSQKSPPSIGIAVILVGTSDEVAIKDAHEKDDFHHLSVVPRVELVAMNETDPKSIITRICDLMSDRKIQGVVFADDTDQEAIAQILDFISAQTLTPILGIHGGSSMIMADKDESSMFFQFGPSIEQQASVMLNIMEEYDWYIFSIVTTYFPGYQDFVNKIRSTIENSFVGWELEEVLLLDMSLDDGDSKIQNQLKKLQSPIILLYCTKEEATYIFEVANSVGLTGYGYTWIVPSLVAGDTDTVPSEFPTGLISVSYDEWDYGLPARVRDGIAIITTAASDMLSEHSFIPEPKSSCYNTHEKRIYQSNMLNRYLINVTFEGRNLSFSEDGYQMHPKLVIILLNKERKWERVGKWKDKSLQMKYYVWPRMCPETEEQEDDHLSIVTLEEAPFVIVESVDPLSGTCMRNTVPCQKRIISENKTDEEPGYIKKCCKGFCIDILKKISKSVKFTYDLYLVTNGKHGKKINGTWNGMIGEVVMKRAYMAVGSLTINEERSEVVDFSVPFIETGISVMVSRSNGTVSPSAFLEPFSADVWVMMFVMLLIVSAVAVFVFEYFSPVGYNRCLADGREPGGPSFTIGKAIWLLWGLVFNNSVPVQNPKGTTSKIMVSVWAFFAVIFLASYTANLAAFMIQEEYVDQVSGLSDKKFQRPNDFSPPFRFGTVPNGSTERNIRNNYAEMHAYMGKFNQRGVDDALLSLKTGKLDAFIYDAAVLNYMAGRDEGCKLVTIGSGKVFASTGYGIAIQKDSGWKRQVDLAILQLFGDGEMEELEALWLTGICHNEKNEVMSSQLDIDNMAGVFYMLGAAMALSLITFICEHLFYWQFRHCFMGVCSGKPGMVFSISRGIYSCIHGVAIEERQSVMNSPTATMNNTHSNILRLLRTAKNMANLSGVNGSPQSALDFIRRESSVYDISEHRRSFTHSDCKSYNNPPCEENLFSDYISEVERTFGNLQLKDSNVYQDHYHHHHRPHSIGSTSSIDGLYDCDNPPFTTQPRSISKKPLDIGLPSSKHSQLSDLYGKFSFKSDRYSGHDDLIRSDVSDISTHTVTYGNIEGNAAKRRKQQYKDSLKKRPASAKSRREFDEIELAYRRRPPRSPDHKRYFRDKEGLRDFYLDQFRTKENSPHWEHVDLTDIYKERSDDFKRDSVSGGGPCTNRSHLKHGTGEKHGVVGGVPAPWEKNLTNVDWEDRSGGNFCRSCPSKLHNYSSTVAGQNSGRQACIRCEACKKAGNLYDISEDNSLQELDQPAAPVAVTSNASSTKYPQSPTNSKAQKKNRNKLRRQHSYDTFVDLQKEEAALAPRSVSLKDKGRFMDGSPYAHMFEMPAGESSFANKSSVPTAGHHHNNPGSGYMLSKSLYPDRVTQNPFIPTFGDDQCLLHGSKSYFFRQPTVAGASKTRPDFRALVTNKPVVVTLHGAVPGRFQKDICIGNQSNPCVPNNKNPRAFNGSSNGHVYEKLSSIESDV
Summary of the method: (§1)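 GluN1a with one GluN2 subunit; RNAs mixed 1:1–3 molar, 15–30 ng total injected into Xenopus oocytes, which were held in ND-96 at 17°C for 1–5 days. TEVC at −60 mV in 116 mM NaCl, 2 mM KCl, 0.3 mM BaCl2, 5 mM HEPES, pH 7.4. […] Reported as % of agonist-alone response, mean ± s.e.m., n≥4.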

[2] = biological target: Glutamate receptor ionotropic, NMDA 2A (Rattus norvegicus) (UniProt Q00959); test: Agonist activity at rat GluN2A expressed in Xenopus laevis oocytes assessed effect on current response at holding potential -60 mV by two-electrode voltage clamp method relative to L-glutamate/glycine; type: cell-based; summary of the method: as §1
[3] = biological target: Glutamate receptor ionotropic, NMDA 2A (Rattus norvegicus) (UniProt Q00959); test: Allosteric modulation of rat GluN2A expressed in Xenopus laevis oocytes assessed as L-glutamate/glycine-induced current response at 100 uM at holding potential -60 mV by two-electrode voltage clamp method relative to L-glutamate/glycine; type: cell-based; summary of the method: as §1
[4] = biological target: Glutamate receptor ionotropic, NMDA 2B (Rattus norvegicus) (UniProt Q00960); test: Allosteric modulation of rat GluN2B expressed in Xenopus laevis oocytes assessed as L-glutamate/glycine-induced current response at 100 uM at holding potential -60 mV by two-electrode voltage clamp method relative to L-glutamate/glycine; type: cell-based; summary of the method: as §1
[5] = biological target: Glutamate receptor ionotropic, NMDA 2D (Rattus norvegicus) (UniProt Q62645); test: Agonist activity at rat GluN2D expressed in Xenopus laevis oocytes assessed as effect on current response at holding potential -60 mV by two-electrode voltage clamp method relative to L-glutamate/glycine; type: cell-based; summary of the method: as §1
Glutamate receptor ionotropic, NMDA 2D (Rattus norvegicus), sequence (Q62645 whole entry): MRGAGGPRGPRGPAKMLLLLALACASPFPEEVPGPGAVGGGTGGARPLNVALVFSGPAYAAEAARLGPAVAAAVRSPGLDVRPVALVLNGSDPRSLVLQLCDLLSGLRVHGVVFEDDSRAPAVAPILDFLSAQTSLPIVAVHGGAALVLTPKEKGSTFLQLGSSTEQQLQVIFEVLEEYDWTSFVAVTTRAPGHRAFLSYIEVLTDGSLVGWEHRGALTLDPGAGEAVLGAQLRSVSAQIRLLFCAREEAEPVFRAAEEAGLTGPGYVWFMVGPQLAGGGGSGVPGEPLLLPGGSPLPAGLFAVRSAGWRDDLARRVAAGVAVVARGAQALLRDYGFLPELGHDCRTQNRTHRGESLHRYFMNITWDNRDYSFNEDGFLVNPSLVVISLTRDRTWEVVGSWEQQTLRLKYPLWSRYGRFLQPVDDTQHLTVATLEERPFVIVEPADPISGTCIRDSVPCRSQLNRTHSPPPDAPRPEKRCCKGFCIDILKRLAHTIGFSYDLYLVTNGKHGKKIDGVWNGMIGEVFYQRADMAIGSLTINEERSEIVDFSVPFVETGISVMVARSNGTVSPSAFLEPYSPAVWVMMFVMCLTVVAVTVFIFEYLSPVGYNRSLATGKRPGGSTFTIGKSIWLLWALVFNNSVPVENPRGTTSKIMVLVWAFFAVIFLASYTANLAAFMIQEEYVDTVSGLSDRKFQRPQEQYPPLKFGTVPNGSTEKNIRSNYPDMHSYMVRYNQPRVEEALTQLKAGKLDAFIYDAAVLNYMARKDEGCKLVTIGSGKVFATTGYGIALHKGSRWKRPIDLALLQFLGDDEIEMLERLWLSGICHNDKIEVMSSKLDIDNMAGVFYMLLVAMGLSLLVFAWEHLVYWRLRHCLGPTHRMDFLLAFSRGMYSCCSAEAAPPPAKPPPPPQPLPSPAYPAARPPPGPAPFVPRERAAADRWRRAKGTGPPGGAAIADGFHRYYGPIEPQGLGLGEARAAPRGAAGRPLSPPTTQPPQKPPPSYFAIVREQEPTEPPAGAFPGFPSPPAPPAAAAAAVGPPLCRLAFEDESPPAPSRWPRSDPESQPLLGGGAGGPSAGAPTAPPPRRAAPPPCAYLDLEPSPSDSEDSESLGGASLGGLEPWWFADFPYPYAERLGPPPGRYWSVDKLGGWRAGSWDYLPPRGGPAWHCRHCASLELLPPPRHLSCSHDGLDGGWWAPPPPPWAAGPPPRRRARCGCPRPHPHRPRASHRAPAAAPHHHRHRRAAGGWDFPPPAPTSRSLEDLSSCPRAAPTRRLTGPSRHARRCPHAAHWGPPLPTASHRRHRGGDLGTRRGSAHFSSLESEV

[6] = biological target: Glutamate receptor ionotropic, NMDA 2C (Rattus norvegicus) (UniProt Q00961); test: Agonist activity at rat GluN2C expressed in Xenopus laevis oocytes assessed effect on current response at holding potential -60 mV by two-electrode voltage clamp method relative to L-glutamate/glycine; type: cell-based; summary of the method: as §1
Glutamate receptor ionotropic, NMDA 2C (Rattus norvegicus), sequence (Q00961 20-1237 limits assumed): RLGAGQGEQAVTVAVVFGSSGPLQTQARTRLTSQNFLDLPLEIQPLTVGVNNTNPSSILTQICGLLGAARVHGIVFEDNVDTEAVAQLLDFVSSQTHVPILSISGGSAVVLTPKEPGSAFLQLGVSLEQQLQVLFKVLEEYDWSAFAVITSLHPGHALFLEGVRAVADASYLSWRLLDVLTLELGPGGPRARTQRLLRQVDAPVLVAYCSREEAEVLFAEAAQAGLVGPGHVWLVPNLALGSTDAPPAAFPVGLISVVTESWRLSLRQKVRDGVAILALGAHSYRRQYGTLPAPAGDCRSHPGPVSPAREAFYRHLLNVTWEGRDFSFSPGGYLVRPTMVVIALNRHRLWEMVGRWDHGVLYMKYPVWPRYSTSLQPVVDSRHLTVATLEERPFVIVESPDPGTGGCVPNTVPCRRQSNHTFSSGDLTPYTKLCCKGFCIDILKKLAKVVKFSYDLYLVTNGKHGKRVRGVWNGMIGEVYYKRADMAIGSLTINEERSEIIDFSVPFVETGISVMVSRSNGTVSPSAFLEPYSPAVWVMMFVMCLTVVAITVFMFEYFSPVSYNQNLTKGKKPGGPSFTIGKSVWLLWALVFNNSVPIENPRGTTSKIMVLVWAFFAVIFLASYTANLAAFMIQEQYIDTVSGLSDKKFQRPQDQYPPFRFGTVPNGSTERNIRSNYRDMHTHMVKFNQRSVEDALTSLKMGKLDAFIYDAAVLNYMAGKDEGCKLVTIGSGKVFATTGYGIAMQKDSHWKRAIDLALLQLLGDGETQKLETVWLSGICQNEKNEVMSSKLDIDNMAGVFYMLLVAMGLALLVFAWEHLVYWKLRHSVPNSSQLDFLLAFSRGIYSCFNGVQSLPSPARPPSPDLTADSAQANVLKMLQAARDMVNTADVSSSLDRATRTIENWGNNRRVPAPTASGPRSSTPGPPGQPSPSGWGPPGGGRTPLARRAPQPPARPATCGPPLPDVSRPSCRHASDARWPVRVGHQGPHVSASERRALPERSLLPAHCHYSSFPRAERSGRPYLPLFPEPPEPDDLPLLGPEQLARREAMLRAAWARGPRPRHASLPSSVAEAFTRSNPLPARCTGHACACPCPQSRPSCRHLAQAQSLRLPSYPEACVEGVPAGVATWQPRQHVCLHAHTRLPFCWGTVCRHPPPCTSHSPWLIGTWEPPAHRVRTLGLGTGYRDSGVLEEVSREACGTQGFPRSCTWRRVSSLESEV

[7] = biological target: Glutamate receptor ionotropic, NMDA 2D (Rattus norvegicus) (UniProt Q62645); test: Allosteric modulation of rat GluN2D expressed in Xenopus laevis oocytes assessed as L-glutamate/glycine-induced current response at 100 uM at holding potential -60 mV by two-electrode voltage clamp method relative to L-glutamate/glycine; type: cell-based; summary of the method: as §1
[8] = biological target: Glutamate receptor ionotropic, NMDA 2C (Rattus norvegicus) (UniProt Q00961); test: Allosteric modulation of rat GluN2C expressed in Xenopus laevis oocytes assessed as L-glutamate/glycine-induced current response at 100 uM at holding potential -60 mV by two-electrode voltage clamp method relative to L-glutamate/glycine; type: cell-based; summary of the method: as §1
[9] = Solubility of the compound at 100 uM; type: physicochemical
Summary of the method: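 Compounds were inspected for visible precipitation at the concentrations used in the oocyte assays.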

| Activity [1] | Activity [2] | Activity [3] | Activity [4] | Activity [5] | Activity [6] | Activity [7] | Activity [8] | solubility [9] | Structure (SMILES) |
| --- | --- | --- | --- | --- | --- | --- | --- | --- | --- |
| inactive | inactive | 135% | 152% | inactive | inactive | 220% | 264% | Soluble | CC(C)C/C=C/c1ccc2cc(C(=O)O)ccc2c1 |
| – | – | 91.8% | 85.2% | – | – | 80.7% | 94.1% | Soluble | O=C(O)c1cc2cc(CCc3ccccc3C(=O)O)ccc2cc1O |
| inactive | inactive | 178% | 309% | inactive | inactive | 301% | 357% | Soluble | CC(C)CCCc1ccc2cc(C(=O)O)c(O)cc2c1 |
| – | – | 128% | 82% | – | – | 79% | 99% | Soluble | CC(C)CCC(=O)c1ccc2cc(C(=O)O)ccc2c1 |
| – | – | 113% | 77% | – | – | 100% | 105% | Soluble | CC(C)CSCc1ccc2cc(C(=O)O)ccc2c1 |
| – | – | 65% | 65% | – | – | 99% | 46% | Soluble | CC(C)CNC(=O)c1ccc2cc(C(=O)O)ccc2c1 |
| – | – | 159% | 179% | – | – | 169% | 144% | Soluble | CC(C)COC(=O)c1ccc2cc(C(=O)O)ccc2c1 |
| – | – | 73% | 45% | – | – | 42% | 56% | Soluble | CC(C)C(=O)OCc1ccc2cc(C(=O)O)ccc2c1 |
| – | – | 83% | 49% | – | – | 72% | 83% | Soluble | CC(C)COCc1ccc2cc(C(=O)O)ccc2c1 |
| – | – | 71.4% | 54.3% | – | – | 32.1% | 46.8% | Soluble | O=C(O)c1cc2cc(CCc3ccccc3)ccc2cc1O |
| – | – | 102% | 95.8% | – | – | 92.6% | 115% | Soluble | O=C(O)c1ccc(CCc2ccc3cc(O)c(C(=O)O)cc3c2)cc1 |

Further lines, the compound ahead of its results:

| Structure (SMILES) | Activity [1] | Activity [2] | Activity [3] | Activity [4] | Activity [5] | Activity [6] | Activity [7] | Activity [8] | solubility [9] |
| --- | --- | --- | --- | --- | --- | --- | --- | --- | --- |
| O=C(O)c1cccc(/C=C/c2ccc3cc(O)c(C(=O)O)cc3c2)c1 | – | – | 90.3% | 70% | – | – | 61.4% | 76.8% | Soluble |
| COc1ccc(/C=C/c2ccc3cc(O)c(C(=O)O)cc3c2)cc1 | – | – | 42.7% | 36% | – | – | 39% | 39.6% | Soluble |
| O=C(O)c1cc2cc(/C=C/c3ccccc3C(=O)O)ccc2cc1O | – | – | 92.1% | 84.5% | – | – | 103% | 83.7% | Soluble |
| COc1cccc(/C=C/c2ccc3cc(O)c(C(=O)O)cc3c2)c1 | – | – | 52.4% | 24.9% | – | – | 29.9% | 30.8% | Soluble |
| O=C(O)c1cc2cc(/C=C/c3ccccc3)ccc2oc1=O | – | – | 95.1% | 92% | – | – | 119% | 114% | Soluble |
| O=C(O)c1ccc(/C=C/c2ccc3cc(O)c(C(=O)O)cc3c2)cc1 | – | – | 89.7% | 89% | – | – | 67% | 85.2% | Soluble |
| O=C(O)c1cc2ccc(/C=C/c3ccccc3)cc2cc1C(=O)O | – | – | 55% | 66.7% | – | – | 38.6% | 37.1% | Soluble |
| COc1ccccc1/C=C/c1ccc2cc(O)c(C(=O)O)cc2c1 | – | – | 105% | 74% | – | – | 71% | 61.7% | Soluble |
